The structures appear in SMILES notation. pIC50: −log10 of the molar value.

For one assay, the system named is DU-145. Put plainly: Inhibitory concentration against DU145 prostate cancer cell line. It is filed as functional, cell-based. The following applies: Homo sapiens. The method in brief:
(§1)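 MTT growth assay: exponentially growing cells, (1-2) × 10^3 per well in 0.1 mL medium, were seeded on day 0 and cultured per supplier instructions. On day 1 an equal volume of medium carrying graded compound concentrations was added. On day 4 cultures received MTT (1 mg/mL in Dulbecco's PBS) for 4 h at 37 °C.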

The next assay concerns Granta. In words: Inhibitory concentration against Granta lymphoma cancer cell line. It is filed as functional, cell-based. The following applies: Homo sapiens. The method in brief: as §1
For the next assay, the system named is MCF7. Put plainly: Inhibitory concentration against MCF-7 breast cancer cell line. In kind it is functional, cell-based. The following applies: Homo sapiens. The method in brief: as §1
A further assay relates to NCI-H522 (human). In words: Inhibitory concentration against H522 (NSCLS) cancer cell line.
Another assay has as its system HeLa. Put plainly: Inhibitory concentration against Hela cervix cancer cell line. It is filed as functional, cell-based. The following applies: Homo sapiens. The method in brief:
as §1

The test system of the next assay is HT-29. In words: Inhibitory concentration against HT-29 colon cancer cell line. It is filed as functional, cell-based. The following applies: Homo sapiens. The method in brief: as §1
Assay [1] deals with RPMI-8226. In words: Inhibitory concentration against 8226/Dox40 (Dox-Re) cancer cell line. In kind it is functional, cell-based. The following applies: Homo sapiens. In outline: as §1
The subject of a further assay is MIA PaCa-2. Put plainly: Inhibitory concentration against MIA PaCa pancreas cancer cell line. The following applies: Homo sapiens. In kind it is functional, cell-based. In outline: as §1
Another assay deals with U-937. In words: Inhibitory concentration against U937 lymphoma cancer cell line. In kind it is functional, cell-based. The following applies: Homo sapiens. The method in brief: as §1
Assay [2] relates to RPMI-8226. In words: Inhibitory concentration against 8226 myeloma cancer cell line. In kind it is functional, cell-based. The following applies: Homo sapiens. The method in brief:
as §1

One may read the pIC50 as −log10 of the IC50, conventionally taken in molar units. `N[C@H]1CCN(c2c(F)cc3c(=O)c(C(=O)O)cn4c3c2Oc2ccccc2-4)C1`: the negative logarithm of the IC50 (pIC50) is 6.33 in the assay on DU-145; 7.05 in the assay with Granta; 6.18 in the assay on MCF7; 6.52 in the assay on NCI-H522 (human); 6.10 in the assay on HeLa; 6.35 with HT-29. Besides, the pIC50 with RPMI-8226 [1] was 6.57; in the assay on MIA PaCa-2, 6.38; in the assay on U-937, 6.51; in the assay with RPMI-8226 [2], 6.57.
In the case of `C[C@]1([C@H]2Cc3ccc4c(c3O2)-n2cc(C(=O)O)c(=O)c3cc(F)c(N5CC[C@H](N)C5)c(c32)O4)CO1`, the negative-log IC50 (pIC50) was 7.10 with DU-145; 8.40 in the assay on Granta; 6.62 with MCF7; 7.15 in the assay on NCI-H522 (human); 6.54 in the assay on HeLa; 6.85 in the assay on HT-29. Besides, the pIC50 is 7.30 with RPMI-8226 [1], 7.05 in the assay on MIA PaCa-2, 7.52 with U-937 and 7.05 with RPMI-8226 [2].
Take `C[C@@](O)(CCl)[C@H]1Cc2ccc3c(c2O1)-n1cc(C(=O)O)c(=O)c2cc(F)c(N4CC[C@H](N)C4)c(c21)O3`: the pIC50 was 7.52 in the assay with DU-145; 8.70 with Granta; 7.10 in the assay on MCF7; 7.70 in the assay with NCI-H522 (human); 6.89 with HeLa; 7.05 in the assay with HT-29. For the same compound, the pIC50 in the assay on RPMI-8226 [1] was 7.52; in the assay with MIA PaCa-2, 7.40; in the assay with U-937, 7.70; in the assay on RPMI-8226 [2] it was 7.30.
On to `COc1cc2c(c3oc4c(O)cccc4c(=O)c13)C[C@H]([C@@]1(C)CO1)O2` [PSOROSPERMIN], for which the negative logarithm of the IC50 (pIC50) is 6.68 with DU-145; 7.40 in the assay on Granta; 6.24 in the assay on MCF7; 6.11 in the assay on NCI-H522 (human); 5.84 in the assay with HeLa; 5.95 in the assay with HT-29. In addition, the negative logarithm of the IC50 (pIC50) was 6.64 in the assay with RPMI-8226 [1], 6.42 with MIA PaCa-2, 6.57 with U-937 and 6.54 in the assay on RPMI-8226 [2].

For the origin of these results see ChEMBL document CHEMBL1145830, “Design, synthesis, and evaluation of psorospermin/quinobenzoxazine hybrids as structurally novel antitumor agents” (J Med Chem, 2003).
